Test results from ChEMBL document CHEMBL3352380, “Development of benzo[d]oxazol-2(3H)-ones derivatives as novel inhibitors of Mycobacterium tuberculosis InhA” (Bioorg Med Chem, 2014).
In brackets after ≈: the same amount, converted by molar mass.

Tests used:
[1] = biological target: T1, Enoyl-[acyl-carrier-protein] reductase [NADH] (Mycobacterium tuberculosis) (UniProt P9WGR1); assay: Inhibition of Mycobacterium tuberculosis recombinant His6-tagged InhA expressed in Escherichia coli BL21(DE3) using 2-trans-decenoyl-CoA as substrate at 10 uM incubated for 2 hrs prior to substrate addition by spectrophotometry
T1 sequence (whole entry): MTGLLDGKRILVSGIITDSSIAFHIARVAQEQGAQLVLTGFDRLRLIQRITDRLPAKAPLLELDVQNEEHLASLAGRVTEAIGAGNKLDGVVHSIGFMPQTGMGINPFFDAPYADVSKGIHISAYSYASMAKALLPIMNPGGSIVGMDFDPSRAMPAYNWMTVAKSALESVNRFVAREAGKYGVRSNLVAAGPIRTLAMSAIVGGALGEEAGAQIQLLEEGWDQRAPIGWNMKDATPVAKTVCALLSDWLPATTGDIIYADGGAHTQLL
Procedure, shortened: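 His6-InhA expressed in E. coli BL21(DE3) with 0.1 mM IPTG at 18 °C and purified on Ni-NTA. 70 nM enzyme pre-incubated 2 h with inhibitor at 10 µM in 30 mM PIPES, 150 mM NaCl, pH 6.8, 0.5% DMSO, 25 °C. Reaction started with DD-CoA plus NADH and followed at 340 nm. Initial velocity compared with a no-ligand control; triplicate.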

[2] = Cytotoxicity against mouse RAW264.7 cells at 50 uM after 72 hrs by MTT assay; format: cell-based; conditions: read-out: INH
Procedure, shortened: (§1)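 RAW 264.7 macrophages exposed to compound for 72 h. Viability read as MTT conversion to formazan with a non-radioactive cell proliferation kit, reported as percentage growth inhibition.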

[3] = tested on: Mycobacterium tuberculosis; assay: Antimicrobial activity against Mycobacterium tuberculosis H37Rv ATCC 27294 after 28 days by two-fold agar dilution method in presence of piperine; format: functional; conditions: H37Rv ATCC 27294, 672 h
Procedure, shortened: (§2)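 Two-fold serial dilutions in Middlebrook 7H11 agar with OADC supplement, final 50 to 0.78 µg/mL. Inoculum from fresh 7H11/OADC slants, adjusted to 1 mg/mL wet weight in 0.05% Tween 80 saline and diluted 10^-2 (~10^7 cfu/mL), spotted onto drug-containing agar tubes. Incubated at 37 °C; MIC is the lowest concentration inhibiting growth, read at 28 days.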

[4] = tested on: Mycobacterium tuberculosis; assay: Antimicrobial activity against Mycobacterium tuberculosis H37Rv ATCC 27294 after 28 days by two-fold agar dilution method in presence of verapamil; format: functional; conditions: H37Rv ATCC 27294, 672 h; procedure, shortened: as §2
[5] = Cytotoxicity against mouse RAW264.7 cells at 100 uM after 72 hrs by MTT assay; format: cell-based; conditions: read-out: INH; procedure, shortened: as §1
[6] = tested on: Mycobacterium tuberculosis; assay: Antimicrobial activity against Mycobacterium tuberculosis H37Rv ATCC 27294 after 28 days by two-fold agar dilution method; format: functional; conditions: H37Rv ATCC 27294, 672 h; procedure, shortened: as §2
[7] = biological target: T2, Enoyl-[acyl-carrier-protein] reductase [NADH] (Mycobacterium tuberculosis, UniProt P9WGR1); assay: Inhibition of Mycobacterium tuberculosis recombinant His6-tagged InhA expressed in Escherichia coli BL21(DE3) using 2-trans-decenoyl-CoA as substrate incubated for 2 hrs prior to substrate addition by spectrophotometry
T2 sequence (P9WGR1 whole entry): T1 sequence (whole entry)

| Structure (SMILES) | inhibition [1] | cytotoxicity at 72 h, 50 µM [2] | MIC [3] | MIC [4] | cytotoxicity at 72 h, 100 µM [5] | MIC [6] | IC50 [7] |
| --- | --- | --- | --- | --- | --- | --- | --- |
| O=C(Cn1c(=O)oc2cc([N+](=O)[O-])ccc21)Nc1ccccn1 | 15.6% | 38.6% | 9.94 µM | 19.9 µM | 47.3% | 39.8 µM (≈ 12.5 µg/mL) | – |
| O=C(Cn1c(=O)oc2cc([N+](=O)[O-])ccc21)Nc1nc2ccc([N+](=O)[O-])cc2s1 | 51.7% | 14.8% | 3.75 µM | 3.75 µM | 39% | 15 µM (≈ 6.25 µg/mL) | – |
| O=C(Cn1c(=O)oc2cc(Cl)ccc21)Nc1cc(C(F)(F)F)ccc1Cl | 40.1% | 1.61% | 15.4 µM | 15.4 µM | 12.1% | 61.7 µM (≈ 25 µg/mL) | – |
| O=C(Cn1c(=O)oc2cc([N+](=O)[O-])ccc21)NCc1ccccn1 | 68.1% | 21.8% | 9.51 µM | 38.1 µM | 33.4% | 76.2 µM (≈ 25 µg/mL) | 8.23 µM |
| O=C(Cn1c(=O)oc2ccccc21)NCc1cccs1 | 26.1% | 23.4% | 5.41 µM | 10.8 µM | 49.1% | 21.7 µM (≈ 6.25 µg/mL) | – |
| O=C(Cn1c(=O)oc2ccccc21)NCc1ccccn1 | 42.2% | 37.3% | 44.1 µM | 22.1 µM | 38.7% | 88.2 µM (≈ 25 µg/mL) | – |
| O=C(Cn1c(=O)oc2ccccc21)Nc1cccc(Cl)c1 | 17% | – | – | – | – | – | > 25 µM |
| O=C(Cn1c(=O)oc2cc([N+](=O)[O-])ccc21)Nc1nc2ccccc2s1 | 60.8% | 22.7% | 33.8 µM | 33.8 µM | 56.1% | 33.8 µM (≈ 12.5 µg/mL) | 7.62 µM |
| O=C(Cn1c(=O)oc2cc(Cl)ccc21)Nc1nc2ccccc2s1 | 58.2% | 38.7% | 17.4 µM | 8.68 µM | 52.5% | 17.4 µM (≈ 6.25 µg/mL) | 8.9 µM |
| O=C(Cn1c(=O)oc2ccccc21)Nc1ncc([N+](=O)[O-])s1 | 48.1% | 25% | 19.5 µM | 39 µM | 44.6% | 78 µM (≈ 25 µg/mL) | – |
| NNC(=O)c1ccncc1 [ISONIAZID] | – | – | – | – | – | 0.72 µM (≈ 0.0987 µg/mL) | – |
| O=C(Cn1c(=O)oc2cc(Cl)ccc21)NCc1ccccn1 | 43.1% | 36.1% | 4.91 µM | 4.91 µM | 40% | 39.3 µM (≈ 12.5 µg/mL) | – |
| O=C(Cn1c(=O)oc2ccccc21)Nc1ccccn1 | 26.1% | 20.2% | 9.28 µM | 4.64 µM | 28.4% | 46.4 µM (≈ 12.5 µg/mL) | – |
| O=C(Cn1c(=O)oc2cc([N+](=O)[O-])ccc21)NCc1cccs1 | 35.7% | 36.5% | 18.8 µM | 18.8 µM | 41% | 18.8 µM (≈ 6.25 µg/mL) | – |
| O=C(Cn1c(=O)oc2ccccc21)Nc1ccc(Cl)c(Cl)c1 | 16.5% | – | – | – | – | – | > 25 µM |
| O=C(Cn1c(=O)oc2cc(Cl)ccc21)Nc1nc2ccc([N+](=O)[O-])cc2s1 | 48.6% | 12.5% | 7.72 µM | 7.72 µM | 14.2% | 30.9 µM (≈ 12.5 µg/mL) | – |
| O=C(Cn1c(=O)oc2cc(Cl)ccc21)Nc1ccccc1 | 28.2% | 15.8% | 41.3 µM | 20.6 µM | 20.2% | 82.6 µM (≈ 25 µg/mL) | – |
